# SUMO1-SIM PPI – modulators of SUMO1 protein-protein interactions, primary screen, biochemical, uHTS. Small ubiquitin-related modifier 1 (Homo sapiens), P63165. 0.33% of 360,000 active. inhibition, % at 20 µM. SUMO1 binding to a labelled peptide, TR-FRET, 1 h; in the data active = inhibition above about 37%
# NadD block – inhibitors of S. aureus NadD, primary screen, biochemical, colorimetric, uHTS | Nicotinate-nucleotide adenylyltransferase NadD (Staphylococcus aureus N315) | purified NadD enzyme, colorimetric absorbance read-out | inhibition, % at 20 µM | 0.78% of 360,000 active | AID 602399, 2012; in the data active = inhibition above about 26%
# Scp-1 inhibitor – Scp-1 phosphatase inhibitors, primary screen, biochemical, colorimetric, uHTS; Carboxy-terminal domain RNA polymerase II polypeptide A small phosphatase 1 (Homo …; Recombinant Scp1, phosphopeptide, malachite green phosphate absorbance; inhibition, % at 20 µM; 0.88% of 340,000 active;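 active = inhibition above about 50% at 20 µM, limit read from the data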;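 note: plate controls were DMSO wells with enzyme for no effect and wells lacking enzyme for full effect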
#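 Incubation: 45 min enzyme reaction at room temperature / System: truncated SCP-1 phosphatase (76-261aa) / Reagent: Phospho 17-mer peptide substrate / Buffer or medium: Acidic Tris acetate buffer with magnesium and detergent / Signal: absorbance at 630 nm / Doses: one concentration, 20 µM, with 1.0% DMSO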
# DNMT1 block – human DNMT1 methyltransferase inhibitors, primary screen, biochemical, molecular beacon, fluorescence, HinP1I cleavage, uHTS; AID 588458, 2011; DNA (cytosine-5)-methyltransferase 1 (Homo sapiens), P26358; 0.83% of 360,000 active; inhibition (reported as % activation of signal), % at 10 µM; in the data active = inhibition above about 50%
# LMPTP block – LMPTP phosphatase inhibitors, primary screen, biochemical, fluorescence intensity, uHTS; Low molecular weight phosphotyrosine protein phosphatase (Homo sapiens), P24666; recombinant LMPTP-A, OMFP fluorogenic substrate; inhibition, % at 20 µM; 0.22% of 360,000 active;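 active = compounds that cut the enzyme signal by at least half of the control window in the single-dose screen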;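 note: plate controls were DMSO wells with enzyme plus substrate for no effect and substrate without enzyme for full effect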
# Target sequence (P24666 whole entry, looked up): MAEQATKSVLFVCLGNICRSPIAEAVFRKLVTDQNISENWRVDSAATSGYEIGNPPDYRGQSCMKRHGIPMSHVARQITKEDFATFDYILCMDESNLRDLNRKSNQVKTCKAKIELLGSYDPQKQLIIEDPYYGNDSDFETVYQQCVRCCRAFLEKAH
#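 Assay system: LMPTP-A phosphatase enzyme | Input: 0.625 nM enzyme | Also added: Fluorogenic phosphatase substrate OMFP at 400 µM final | Compound dosing: One test concentration per compound, 20 µM, with 3% DMSO overall | Schedule: 50 min enzyme reaction at room temperature, protected from light | Signal: Fluorescence intensity | Benchmarks: no-enzyme and uninhibited controls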
# STEP inh – STEP phosphatase inhibitors, primary screen, biochemical, fluorescence intensity, uHTS; Tyrosine-protein phosphatase non-receptor type 5 (Homo sapiens), P54829; recombinant STEP, OMFP fluorogenic substrate; inhibition, % at 20 µM; 0.25% of 360,000 active; AID 588621, 2011;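 active = inhibition at 20 µM, scaled per plate between control wells, above about 37%, limit read from the data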;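 note: 0% = DMSO with enzyme and substrate and 100% = substrate only without enzyme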
# Target sequence (P54829 whole entry, looked up): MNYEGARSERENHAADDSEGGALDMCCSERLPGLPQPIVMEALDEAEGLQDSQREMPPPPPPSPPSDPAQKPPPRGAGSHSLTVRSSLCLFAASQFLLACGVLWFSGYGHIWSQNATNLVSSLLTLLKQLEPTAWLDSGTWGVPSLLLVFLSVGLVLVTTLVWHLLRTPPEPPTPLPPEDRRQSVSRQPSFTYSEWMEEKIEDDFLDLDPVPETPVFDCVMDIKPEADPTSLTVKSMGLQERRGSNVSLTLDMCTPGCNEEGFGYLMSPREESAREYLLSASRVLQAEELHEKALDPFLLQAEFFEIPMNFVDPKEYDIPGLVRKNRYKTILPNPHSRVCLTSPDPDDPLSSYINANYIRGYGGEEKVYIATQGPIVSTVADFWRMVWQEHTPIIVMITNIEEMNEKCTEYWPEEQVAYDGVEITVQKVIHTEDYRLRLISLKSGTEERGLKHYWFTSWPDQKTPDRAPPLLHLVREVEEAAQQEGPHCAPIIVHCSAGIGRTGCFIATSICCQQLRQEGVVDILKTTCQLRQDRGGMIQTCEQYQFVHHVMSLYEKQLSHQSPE
#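 Material: STEP (striatal-enriched tyrosine phosphatase) enzyme, cell-free | Medium: 50 mM Bis-Tris pH 6.0 with 2.5 mM DTT and 0.005% Tween 20 | Read-out: Percent inhibition scaled to no-enzyme and uninhibited-enzyme controls, plate-pattern corrected | Signal: Fluorescence read at 480 nm ex / 540 nm em | Times: 20 min reaction, room temperature, in the dark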
# NadD conf – inhibitors of S. aureus NadD, confirmation, biochemical, colorimetric, single concentration; inhibition, % at 20 µM; shares compounds with NadD block; 13% of 2,000 active; purified S. aureus NadD, colorimetric enzyme assay; in the data active = inhibition mostly above about 42%, no sharp cut-off; inactive = mostly below about 42%
# * hit, by the source's call; · = no result given. Hits are enriched below; roughly 2.4% of the tested compounds scored in any of these assays.
SMILES,SUMO1-SIM PPI,NadD block,Scp-1 inhibitor,DNMT1 block,LMPTP block,STEP inh,NadD conf
Cc1cccc(N2CCN(C(=O)Cc3c(C(=O)O)[nH]c4ccc(Cl)cc34)CC2)c1C,4.5,18.1,-1.2,-4.9,0.1,1.1,·
Nc1nonc1-n1nnc(C(=O)N/N=C/c2ccccc2)c1CN1CCc2ccccc21,0.8,60.5*,6.5,-13.4,1.5,2.1,43.1
CCN1CCN(c2ncc3c(n2)CC(c2ccc(OC)c(OC)c2)CC3=O)CC1 (stereo unspecified),-3.7,-1.2,22.6,-1.6,-0.5,1.7,·
CCOc1ccc(CCNC(=O)c2ccc3c(=O)[nH]c4c(C(=O)NC(C)C)sc(=S)n4c3c2)cc1,10.0,29.9,-8.8,-11.4,1.2,1.7,·
COc1cc(/C=C/C(=O)c2ccc(NS(=O)(=O)c3ccc(C)cc3)cc2)cc(OC)c1O,-3.7,32.0*,-10.4,-22.4,3.0,-3.9,45.7
Cc1nn(C(C)(C)C)c(NC(=O)c2ccccc2)c1C#N,0.4,-1.0,-4.2,3.7,-1.6,-3.8,·
CCOc1cc(/C=N/Nc2nc(Nc3ccccc3)nc(N3CCCCC3)n2)ccc1OCC(=O)O,-1.8,33.2*,5.0,1.3,-0.4,2.5,20.3
Cc1cccc2sc(NC(=O)CCNC(=O)c3ccco3)nc12,2.3,-5.3,-1.1,1.9,-0.3,-2.3,·
CC(C)(C)c1ccc(C(=O)Nc2nonc2-c2nc3ccccc3[nH]2)cc1,1.5,55.1*,-1.2,31.4,-2.0,4.5,1.9
Nc1nonc1-n1nnc(C(=O)N/N=C/c2ccc(OCc3ccccc3)cc2)c1COc1ccc(F)cc1,-3.9,23.6,-7.4,0.4,3.2,-0.1,·
Cc1ccc(NC(=O)N(Cc2ccc3c(c2)OCO3)Cc2cc3cc4c(cc3[nH]c2=O)OCCO4)cc1,-2.3,34.1*,-6.1,-4.4,4.5,-1.5,8.6
COC(=O)CCCC1=CC2=CC(=O)C(C)(OC(=O)c3cccs3)C(=O)C2=CN1Cc1ccc2c(c1)OCO2 (stereo unspecified),-5.7,35.6*,12.2,21.9,25.5,3.9,27.7
Nc1[nH]n2c(=O)cc(-c3ccccc3)nc2c1N=Nc1ccc(S(N)(=O)=O)cc1,-35.5,25.4,45.0,-4.0,12.4,4.0,·
Cc1cccc(N2CCN(C(=O)c3ccc4c(c3)NC(=O)C(CSCc3cccc(F)c3)N4)CC2C)c1 (stereo unspecified),4.7,49.1*,5.8,-8.2,0.7,-2.4,70.0*
Cc1ccc(-c2csc(NC(=O)CSc3nnc4c(n3)[nH]c3ccccc34)n2)cc1,6.9,58.4*,-8.7,-2.8,1.1,-2.1,17.6
O=C1NC[C@H](Cc2ccccc2)N(C[C@@H]2CCCN2C[C@H](Cc2ccccc2)N2C[C@H](Cc3ccc(O)cc3)N(CCc3ccccc3)C(=O)C2=O)C1=O,6.8,44.0*,·,·,23.9,·,48.9*
O=C(CN(C(=O)CCC(=O)Nc1nccs1)c1ccc2c(c1)OCO2)NCC1CCCO1 (stereo unspecified),-1.3,-1.9,-11.2,0.0,-1.0,2.6,·
S=c1nc[nH]c2c1sc1nc(-c3ccccc3)c3c(c12)CCCC3,10.6,40.0*,12.8,-9.2,2.4,3.4,-2.1
Cn1c(SCC(=O)c2ccc(-c3ccccc3)cc2)nnc1-c1ccco1,8.7,32.3*,-4.6,37.5,2.1,2.4,28.6
COc1ccc(NC(=O)C2CC(=O)N/C(=N/N=C/c3ccccc3)S2)cc1 (stereo unspecified),-1.9,-4.5,4.5,8.9,-2.9,3.5,·
c1coc(Cn2c(SCc3nc4ccccc4[nH]3)nnc2-c2cnccn2)c1,10.5,3.1,-5.0,-2.7,-0.7,-2.6,·
CCOC(=O)C1CCN(c2nc(-c3ccccc3)nc3c2oc2ccccc23)CC1,2.5,14.4,8.8,-1.8,4.0,2.1,·
C#CCOCCOCCOCCNc1nc(N2CCN(C(=O)CCCCCCCCCCNC(=O)[C@H](CCCCN)n3cc(CCO)nn3)CC2)nc(N2CCN(C(=O)CCCCCCCCCCNC(=O)[C@@H]([C@H](C)O)n3cc(C)nn3)CC2)n1,-52.2,15.9,5.0,-102.1,-5.3,-3.8,·
COc1ccc(-c2nc3oc4cc(OC)ccc4c(=O)c3c(=O)n2Cc2ccco2)cc1,17.2,24.3,4.9,7.4,13.9,2.8,·
COc1cc(C#Cc2c(-c3cncn3C)n(C)c3ccc(-c4ccc5[nH]ccc5c4)cc23)cc(OC)c1,2.2,35.0*,5.4,-34.6,5.3,-1.8,36.1
SMILES,SUMO1-SIM PPI,NadD block,Scp-1 inhibitor,DNMT1 block,LMPTP block,STEP inh,NadD conf
Cc1onc(-c2ccccc2)c1C(=O)Nc1ccnn1C1CCCCC1,-0.2,-1.1,-1.1,2.2,-0.1,-1.0,·
COc1cccc(-n2c(SCC(=O)N3CCc4ccccc43)nnc2-c2c[nH]c3ccccc23)c1,4.0,38.4*,-3.9,27.3,0.5,4.7,7.4
CCc1cc(C(=O)Nc2ccc(C)cc2Br)cs1,-2.0,1.4,-2.9,3.0,1.2,2.4,·
O=C(CCCN1C(=O)/C(=C\c2ccccc2)SC1=S)Nc1cccc(C(=O)O)c1,-24.0,2.7,-7.1,1.2,1.4,-1.0,·
O=C(O)c1cc(-c2ccc(/C=N/Nc3ccc(Cl)cc3)o2)ccc1Cl,12.3,-2.5,-5.6,4.4,0.9,-0.3,·
O=C(Cc1ccccc1Cl)Nc1ccc(S(=O)(=O)Nc2nccs2)cc1,13.7,-1.7,-12.7,-0.8,0.3,-1.6,·
CCOc1ccc(CCN2C(=O)C(=O)N([C@@H](Cc3ccccc3)CN3CCC[C@H]3CN3C(=O)C(=O)NC[C@@H]3Cc3ccccc3)C[C@@H]2Cc2ccc(O)cc2)cc1,6.6,71.0*,·,·,16.9,·,40.7
COCc1nnc(SCC(=O)Nc2cccc(Cl)c2C)n1-c1ccccc1,-2.5,-7.9,-6.9,0.1,-1.1,5.1,·
CC(C)C[C@@H](CN)NC(=O)c1nc[nH]c1C(=O)N[C@@H](Cc1c[nH]c2ccccc12)C(=O)CNC[C@H](C)NC(=O)c1nc[nH]c1C(=O)N[C@@H](C)C(=O)O,5.1,17.0,-8.0,8.7,-3.0,0.1,·
CCOC(=O)c1sc2nc3c(SCCC#N)cc(C(=O)c4cc(F)ccc4O)cn3c(=O)c2c1C,9.4,33.2*,-27.1,-4.5,-0.1,4.5,-8.0
CCC(=O)NC(c1cccs1)c1cc([N+](=O)[O-])c2cccnc2c1OC (stereo unspecified),-7.4,32.5*,·,33.0,48.9,7.6,25.6
CCc1ccc2[nH]c(=O)c(CN(CCN(C)C)C(=S)NCc3ccco3)cc2c1,-0.1,36.6*,-4.9,-10.7,2.6,2.4,-33.7
Nc1nonc1-n1nnc(C(=O)N/N=C/c2c(Cl)cccc2Cl)c1CSC1=NCCS1,-6.6,34.1*,-10.6,-0.9,2.0,-2.5,39.0

# Screens (PubChem BioAssay)
